Bioassay records from PubChem.
FLuc inh counter – inhibits firefly luciferase, flagging false hits in luciferase inhibition screens | AID 1006 | 1.5% of 200,000 active | ATPLite firefly luciferase biochemical luminescence, 10 min | inhibition, % at 10 µM;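 active means inhibition above about 50% when tested at 10 µM, limit read from the data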
Target sequence (P08659 whole entry, looked up): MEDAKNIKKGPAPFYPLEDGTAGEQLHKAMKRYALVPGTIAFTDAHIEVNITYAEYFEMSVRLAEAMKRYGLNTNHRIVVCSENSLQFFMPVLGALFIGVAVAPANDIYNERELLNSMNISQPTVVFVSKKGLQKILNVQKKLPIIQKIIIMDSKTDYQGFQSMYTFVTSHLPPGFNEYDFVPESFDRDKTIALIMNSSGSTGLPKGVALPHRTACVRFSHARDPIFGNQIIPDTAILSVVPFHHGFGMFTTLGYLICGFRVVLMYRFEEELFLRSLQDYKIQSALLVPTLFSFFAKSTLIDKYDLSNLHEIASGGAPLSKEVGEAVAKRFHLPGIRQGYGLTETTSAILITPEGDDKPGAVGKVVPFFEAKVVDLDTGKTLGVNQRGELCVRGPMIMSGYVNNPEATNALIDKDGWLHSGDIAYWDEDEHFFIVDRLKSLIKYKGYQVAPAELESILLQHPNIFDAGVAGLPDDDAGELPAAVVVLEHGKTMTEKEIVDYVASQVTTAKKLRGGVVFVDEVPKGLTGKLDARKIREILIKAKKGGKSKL
FLuc stim CS – firefly luciferase counter-screen for stimulation assays; P08659; ATPlite luciferase biochemical, luminescence, 10 min; 0 = ATP-free wells, 1 = DMSO control; activation factor at 10 µM; 200,000 tested, under 10 active;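 active means luciferase activation factor, scaled between plate controls, of at least 2 with compound at 10 µM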
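assay system = Luciferase/luciferin detection reagent, cell-free biochemical luciferase assay | also added = ATP substrate | times = 10 min post-reagent at room temperature | measured by = luminescence from luciferase reaction | measure = luciferase activation, seen as luminescence increase over controls | benchmarks = low control with PBS replacing ATP, high control enzyme plus ATP without compound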
STAT1 activator – increases IFN-gamma driven STAT1 reporter signal; NIH 3T3 STAT1-luciferase reporter, luminescence; 100% = IFN-gamma alone, no compound; activation (% of control), % at 5.5 µM; 2.6% of 200,000 active; AID 932;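 active means activation above the screen-wide mean activation plus 3 SD, cut at about 130% in these data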
APP 5'UTR act – APP 5'UTR luciferase reporter activation; SH-SY5Y APP 5'UTR luciferase reporter, luminescence; zero percent = DMSO vehicle wells; activation, % at 2 µM; 1% of 190,000 active;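 active means activation above a set limit, based on mean plus 3 SD of controls, cut at about 140% in these data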
NF-kB neuron act – NF-kB expression increase, human neuronal cells; NF-kB reporter expression; stronger effect = higher value; fold change at 12.5 µM; 1.6% of 190,000 active; in the data active means fold change above about 3.3
Large screens that a line does not name were inactive. Compounds with a hit are over-represented: about 4.3% of the library has one in this group of screens.

CCOc1ccc(C(=O)Nc2ccc3c(c2)OCCO3)cc1[N+](=O)[O-]	none
Cc1cccc(OCC(=O)N2CCC(c3ccccc3)C2)c1 (stereo not drawn)	none
NC(=S)NN=C(Cc1ccccc1)Cc1ccccc1	none
O=C(NCCCN1CCOCC1)c1sc2ccccc2c1Cl	none
CC(C)COP(=O)(CNC(=O)CN1C(=O)c2ccccc2S1(=O)=O)OCC(C)C	none
O=C(Nc1ccccn1)Nc1cccs1	STAT1 activator 132
CCOC(=O)COc1ccc2c(=O)c(-c3ccccc3)coc2c1	none (no result: FLuc inh counter, FLuc stim CS, STAT1 activator, NF-kB neuron act)
Cc1ccccc1-c1noc(-c2ccccc2F)n1	STAT1 activator 139, NF-kB neuron act 6.8
COC(=O)c1cc(-c2ccc3c(c2)OCO3)nc2ccccc12	none
c1ccc2c(c1)CCN(c1nc3cc4c(cc3s1)OCCO4)C2	FLuc inh counter 89, APP 5'UTR act 148
Oc1ccc(F)cc1-c1cc(-c2ccc3c(c2)OCCO3)n[nH]1	APP 5'UTR act 197, NF-kB neuron act 11
COc1ccc(/C=N/NC(=S)Nc2cccc(C(=O)O)c2)cc1OC	none
O=C(Nc1ccc2c(c1)S(=O)(=O)N=C1CCCCCN12)c1ccccc1Cl	none
NC(=O)c1ccsc1NC(=O)c1cc(=O)c2ccccc2o1	STAT1 activator 138
Cc1ccc(C(=O)NC2CCCCCC2)cc1N1CCCC1=O	none
CN(C)/C=N/C(=S)Nc1ccc(Cl)cc1	none
Cc1ccc(C(=O)CSc2nnc(C(C)C)n2C)cc1C	NF-kB neuron act 3.4
O=[N+]([O-])c1cccc(-c2nc3ccc([N+](=O)[O-])cc3[nH]2)c1	none
O=C(Nc1ccc(F)c(F)c1)c1ccc2c(c1)OCO2	STAT1 activator 138
CCOc1ccc(/C=N/NC(=O)c2cc(-c3cccn3C)n[nH]2)cc1	none
COc1ccc(C(=O)O/N=C(/C)c2cccs2)cc1	FLuc inh counter 95.9
CCCCOc1ccc(C(=O)Nc2ccc3c(c2)OCO3)cc1	none
N/C(=N\OC(=O)c1cccc(Cl)c1)c1ccncc1	STAT1 activator 141.3
CC1Cc2ccccc2N1C(=O)CSc1ncc(-c2ccc(F)cc2)n1C (stereo not drawn)	STAT1 activator 133.1
Cn1/c(=N/NC(=O)c2ccccc2F)sc2ccccc21	STAT1 activator 149.0
CC(=O)Nc1ccc(-c2nc3c(C)cccc3[nH]2)cc1	STAT1 activator 129.5, APP 5'UTR act 169.4, NF-kB neuron act 3.82
N/C(Cc1cccc2ccccc12)=N\OC(=O)c1ccc2c(c1)OCO2	none
COc1ccc(NS(=O)(=O)c2cccc(C(=O)N/N=C/c3ccc(O)cc3)c2)cc1	none
c1ccc(CN=C2NN=C(c3ccccc3)CS2)cc1	STAT1 activator 138
O=C(CSC1=NCCN1)Nc1cccc(C(F)(F)F)c1	STAT1 activator 142
COC(=O)Cc1c(C)nc2nc(-c3ccc(Cl)cc3)[nH]n2c1=O	FLuc inh counter 58
NCc1ccc(-c2nc3ccccc3o2)cc1	none (no result: STAT1 activator, APP 5'UTR act, NF-kB neuron act)
COc1ccc(-c2noc(CCC(=O)NCCc3cccc(C)c3)n2)cc1	none
CCOC(=O)c1c(N)sc(C(=O)Nc2ccc3c(c2)OCO3)c1C	FLuc inh counter 90, NF-kB neuron act 5.5
Cc1cc(C)n(C(CC(=O)O)C(=O)O)n1 (stereo not drawn)	APP 5'UTR act 139.4
CCOC(=O)c1cnc(Nc2nc3ccccc3o2)nc1CSc1ncccn1	none (no result: FLuc inh counter, FLuc stim CS, NF-kB neuron act)
C=CCn1c(=O)c2ccccc2n2c(SCc3c(C(=O)OCC)oc4ccccc34)nnc12	none (no result: STAT1 activator, APP 5'UTR act, NF-kB neuron act)
COc1cc2cc(CN(Cc3cccs3)C(=S)Nc3ccccc3)c(=O)[nH]c2cc1OC	none
O=C1C(C=NCc2ccncc2)=C(O)c2ccccc21	none
Cc1ccc(C(=O)Nc2ncc(Cc3ccccc3)s2)o1	FLuc inh counter 79.6, APP 5'UTR act 205.3
CCCNC(=O)NC1CCCc2ccccc21 (stereo not drawn)	none
CCCOc1ccc(CC(=O)NNC(=S)Nc2ccccc2)cc1Br	NF-kB neuron act 3.31
CC(C)CNc1nc(Oc2ccc(=O)[nH]n2)nc(N2CCOCC2)n1	none
O=C(/C=C/Nc1ccc(F)cc1)c1ccco1	FLuc inh counter 92, APP 5'UTR act 146, NF-kB neuron act 5.1
Clc1ccc(Nc2nc(-c3ccncc3)cs2)cc1	STAT1 activator 136.9 (no result: FLuc inh counter, FLuc stim CS, NF-kB neuron act)
CC(C)(C)C1CCC(=NNC(=O)c2cc3c(s2)CCCC3)CC1 (stereo not drawn)	none
O=S(=O)([O-])CCC[n+]1c(/C=C\Nc2ccccc2)oc2ccc(-c3ccccc3)cc21	none
Fc1ccc(F)c(C2=NNC(=Nc3ccccc3F)SC2)c1	STAT1 activator 143, NF-kB neuron act 5.1
S=c1cnc2ccccc2[nH]1	none
N/C(=N\OC(=O)CCCOc1ccc(Cl)cc1Cl)c1ccncc1	none
Cc1sc(NC(=O)c2ccccc2F)c(CN2CCCCC2C)c1C (stereo not drawn)	STAT1 activator 136.8
Cc1ccc(-c2nc(-c3cccnc3)no2)c(C)c1	FLuc inh counter 65, STAT1 activator 147, APP 5'UTR act 144, NF-kB neuron act 4.8
Cc1nn(C)cc1/C=N/NC(=S)Nc1ccccc1	NF-kB neuron act 3.39
Cc1ccc(-n2nc(-c3ccc(N)cc3)cc2N)cc1	none
COc1ccc(-c2nnc(SCc3ccccc3F)o2)cc1	STAT1 activator 142, APP 5'UTR act 157, NF-kB neuron act 7.7
Cc1c(Br)c([N+](=O)[O-])nn1CC(=O)NCc1cccnc1	none
Cc1ccc(Nc2nc3ccccc3o2)cc1F	STAT1 activator 132.7, APP 5'UTR act 136.2
O=C(N/N=C/c1ccc(O)cc1)c1[nH]c2ccc(Br)cc2c1-c1ccccc1	none
O=C(N/N=C/c1ccc2ncccc2c1)c1ccco1	FLuc inh counter 92
O=C(N/N=C/c1cccc(OC(=O)c2ccco2)c1)c1ccc(F)cc1	FLuc inh counter 63
CCOc1ncccc1C(=O)OCC(=O)Nc1ccc(-c2nc3ccc(C)cc3s2)cc1	APP 5'UTR act 163.9, NF-kB neuron act 3.45
N=c1sccn1CC(=O)Nc1cccc(S(=O)(=O)N2CCCCCC2)c1	none
CC(=O)c1ccc(NC(=O)c2noc3c2CCC3)cc1	APP 5'UTR act 138, NF-kB neuron act 4.8
COc1ccccc1C(=O)Nc1ccc(N2CCN(C(C)=O)CC2)cc1	none
Cn1nnnc1SCC(=O)Nc1nc2c(s1)CCCC2	STAT1 activator 143.0, NF-kB neuron act 3.97
N/C(=N\OC(=O)c1cc(Cl)ccc1Cl)c1ccncc1	STAT1 activator 141.4
O=C(Nc1ccccc1)c1ccc(CSc2ncccn2)cc1	STAT1 activator 139, APP 5'UTR act 152
CSc1n[nH]c(NCc2ccc(Cl)cc2)n1	none
COc1cc(OC)cc(C(=O)N=c2sc3ccccc3n2C)c1	STAT1 activator 138.8, APP 5'UTR act 146.0
Cc1ccn2c(-c3n[nH]c(=S)n3C)c(C)nc2c1	none
N/C(=N\OC(=O)c1cc(Br)ccc1Cl)c1cccnc1	none
CCOC(=O)c1cnc(Nc2nc3ccccc3o2)nc1CSC(=S)N(CC)CC	NF-kB neuron act 23.9
